According to ChEMBL document CHEMBL3352556, “Neural cell activation by phenolic compounds from the Siberian larch (Larix sibirica)” (J Nat Prod, 2014):
The source made the active and inactive calls. The calls are words filed in the database; no cut-off is given here.

What was measured:
[1] = Cytotoxicity against C57BL/6J mouse primary cerebellar neurons assessed as reduction in cell viability at 1 uM after 24 hrs by microscopy
Mus musculus [2] = species on record: Mus musculus; experiment: Induction of neurite outgrowth in C57BL/6J mouse motoneurons at 1 to 200 nM after 24 hrs by microscopy; assay type: functional
Method in brief: (§1)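 Motoneurons came from spinal cords of E14.5 mice, were seeded at 1.25 × 10^4 cells/well on poly-L-ornithine and cultured serum-free. Compound was added 1 h after seeding (0.1% DMSO final; DMSO control) and cells were fixed at 24 h. Neurite length was measured microscopically. Duplicates, ≥100 cells per treatment, 3 independent experiments, mean ± SEM.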

Mus musculus [3] = species on record: Mus musculus; experiment: Induction of neurite outgrowth in C57BL/6J mouse motoneurons at 500 nM after 24 hrs by microscopy; assay type: functional; method in brief: as §1
[4] = Induction of migration of C57BL/6J mouse cerebellar primary neuron at 100 nM after 48 hrs by microscopy relative to DMSO-treated control; assay type: functional
[5] = Induction of migration of C57BL/6J mouse cerebellar primary neuron assessed as cell population migrating to 1- 150 um at 100 nM after 48 hrs by microscopy (reference value: 72 %); assay type: functional
[6] = Induction of migration of C57BL/6J mouse cerebellar primary neuron assessed as cell population migrating to 151- 300 um at 100 nM after 48 hrs by microscopy (reference value: 25 %); assay type: functional
[7] = Induction of migration of C57BL/6J mouse cerebellar primary neuron assessed as cell population migrating to >301 um at 100 nM after 48 hrs by microscopy (reference value: 3 %); assay type: functional
Schwann [8] = experiment: Stimulation of process formation/elongation of C57BL/6J mouse Schwann cells after 24 hrs by microscopy; assay type: functional, cell-based
Method in brief: (§2)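 Schwann cells from dorsal root ganglia of 6- to 8-day-old mice were seeded at 1.25 × 10^4 cells/well on PLL and cultured serum-free. Compound (0.1% DMSO final; DMSO control) was added 1 h after seeding and cells were fixed at 24 h. Process length was measured microscopically. Duplicates, ≥100 cells per treatment, 3 independent experiments, mean ± SEM.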

[9] = Stimulation of process formation/elongation of C57BL/6J mouse Schwann cells at 100 pM to 100 nM after 24 hrs by microscopy relative to DMSO-treated control; assay type: functional; method in brief: as §2
Schwann [10] = experiment: Stimulation of process formation/elongation of C57BL/6J mouse Schwann cells at 1 uM after 24 hrs by microscopy; assay type: functional, cell-based; method in brief: as §2
[11] = Cytotoxicity against C57BL/6J mouse Schwann cells at 1 uM after 24 hrs by microscopy; assay type: cell-based
Astrocyte = experiment: Reduction in migration of C57BL/6J mouse brain astrocytes assessed as distance of migration at 100 nM after 8 to 48 hrs by scratch injury assay (reference value: 700 um); assay type: functional
Mus musculus [12] = species on record: Mus musculus; experiment: Induction of neurite outgrowth in C57BL/6J mouse primary cerebellar neurons after 24 hrs by microscopy; assay type: functional
Method in brief: (§3)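 Cerebellar granule neurons from 6- to 8-day-old mice were plated at 2.5 × 10^4 cells/well on PLL in defined serum-free medium. Compound (100 pM–1 μM; 0.1% DMSO final, DMSO control) was added 1 h post-seeding and cells were fixed at 24 h. Neurite length was measured by microscopy. Duplicates, ≥100 cells per treatment, 3 independent experiments, mean ± SEM.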

[13] = Induction of neurite outgrowth in C57BL/6J mouse primary cerebellar neurons at 100 nM after 24 hrs by microscopy relative to DMSO-treated control; assay type: functional; method in brief: as §3
[14] = Induction of neurite outgrowth in C57BL/6J mouse dorsal root ganglion neurons at 100 nM after 24 hrs by microscopy relative to DMSO-treated control; assay type: functional, DRG neuron
Method in brief: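 Dorsal root ganglion neurons from 6- to 8-day-old mice were seeded at 1.25 × 10^4 cells/well on PLL in serum-free culture. 100 nM compound (0.1% DMSO final) was added 1 h after seeding. Cells were fixed after 24 h and neurite length was measured by microscopy versus DMSO control. Duplicates, ≥100 cells per treatment, 3 independent experiments, mean ± SEM.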

| Compound | Activity [1] | Activity (Mus musculus [2]) | Activity (Mus musculus [3]) | fold change (FC) [4] | Activity [5] [%] | Activity [6] [%] | Activity [7] [%] | Activity (Schwann [8]) | fold change (FC) [9] | Activity (Schwann [10]) | Activity [11] | Activity (Astrocyte) [µm] | Activity (Mus musculus [12]) | fold change (FC) [13] | fold change (FC) [14] |
| --- | --- | --- | --- | --- | --- | --- | --- | --- | --- | --- | --- | --- | --- | --- | --- |
| COc1cc(C[C@@H](CO)[C@H](CO)Cc2ccc(O)c(OC)c2)ccc1O [(+)-SECOISOLARICIRESINOL] | Non-toxic | Active | inactive | 1.2 | 65 | 27 | 8 | Dose-dependent effect | 1.8 | inactive | Non-toxic | 500 | Dose-dependent effect | 1.6 | – |
| O=C1c2c(O)cc(O)cc2O[C@H](c2ccc(O)c(O)c2)[C@H]1O [(+)-TAXIFOLIN] | Non-toxic | Active | inactive | 1.4 | 59 | 29 | 12 | Dose-dependent effect | 1.9 | inactive | Non-toxic | 500 | Dose-dependent effect | 1.6 | 1.7 |
| COc1cc([C@H]2c3cc(O)c(OC)cc3C[C@@H](CO)[C@@H]2CO)ccc1O [ISOLARICIRESINOL] | Non-toxic | Active | inactive | 1.2 | 68 | 24 | 8 | Dose-dependent effect | 1.8 | inactive | Non-toxic | 500 | Dose-dependent effect | 1.6 | – |
